The target of series [1] is Vascular endothelial growth factor receptor 2 (Homo sapiens, UniProt P35968). The series is described as follows: Inhibition of GST-tagged recombinant human VEGFR2 expressed in Sf9 cells by radiometric assay. It is filed as cell-based.
Series [2] relates to BAEC. The series is described as follows: Antiangiogenic activity in BAEC assessed as inhibition of cell migration to extracellular matrix at 1 uM after 7 hrs by wound-healing assay. It is filed as functional. The settings on record: Bos taurus. An outline of the steps:
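Confluent BAEC monolayers were wounded with a pipette tip to give one 1 mm-wide acellular lane. After washing, cells received complete medium without or with compound. The same fields were photographed at 0 and 7 h. Regrowth into the cell-free area was expressed as % recovered area, mean ± SD, n = 3.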

The species named for series [3] is Danio rerio. Description: Antiangiogenic activity in zebrafish embryo at 5 uM up to 24 hrs by GFP assay. It counts as functional. An outline of the steps:
(§1)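 Embryos of transgenic Zebrafish line TG(fli1:EGFP)y1 were used; a fli-1 promoter drives GFP expression in the endothelium. Embryos were incubated with different compound concentrations, and angiogenesis was assessed by live fluorescence imaging. Data are the percentage of treated embryos showing inhibited angiogenesis.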

The species named for series [4] is Danio rerio. The series is described as follows: Antiangiogenic activity in zebrafish embryo up to 24 hrs by GFP assay. It is filed as functional, organism-based. Summed up:
as §1

Series [5] in a line: Antiproliferative activity against BAEC after 3 days by MTT assay. It is filed as functional. The settings on record: Bos taurus, 72 h. An outline of the steps:
(§2)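 MTT dye-reduction assay: 3×10^3 BAE or 2×10^3 tumour cells in their own growth media were given serial dilutions of compound for 3 days at 37 °C, 5% CO2. MTT (5 mg/ml stock in PBS) was added for 4 h, and formazan was dissolved in 0.04 N HCl/2-propanol and read at 550 nm. IC50 is the concentration giving 50% survival; values are mean ± S.D. of at least three experiments in triplicate.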
In general terms: Tetrazolium dyes change colour on reduction, which living cells bring about.

For series [6], the species on record is Danio rerio. The series is described as follows: Antiangiogenic activity in zebrafish embryo assessed as inhibition of intersegmental blood vessel growth at 10 uM up to 24 hrs by GFP assay. It is filed as functional, organism-based. Summed up: as §1
For series [7], the species on record is Danio rerio. Description: Antiangiogenic activity in zebrafish embryo at 10 uM up to 24 hrs by GFP assay. It counts as functional. Summed up: as §1
Series [8] can be described thus: Antiproliferative activity against human HT1080 cells after 3 days by MTT assay. It is filed as functional, cell-based. The settings on record: HT-1080, 72 h. An outline of the steps:
as §2

The test system of another series is HT-29. Description: Antiproliferative activity against human HT-29 cells after 3 days by MTT assay. It counts as functional, cell-based. Particulars: HT-29, 72 h. Summed up:
as §2

In series [9] the test system is BAEC. Description: Antiangiogenic activity in BAEC assessed as inhibition of capillary tube formation after 7 hrs by matrigel assay. Particulars: Bos taurus. It is filed as functional. Summed up:
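BAE cells (5×10^4 per well) in DMEM were seeded on Matrigel (about 10.5 mg/mL) that had polymerized at 37 °C for at least 30 min. Cells were given compound at several amounts and kept at 37 °C, 5% CO2 for 7 h. Cord/tube formation was viewed at 200×. Each concentration was run in duplicate and scored by two independent observers.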

Series [10] is filed under the species Danio rerio. The series is described as follows: Toxicity in zebrafish embryo up to 24 hrs by GFP assay. It is filed as organism-based. Particulars: in vivo.
For another series, the system named is HL-60. The series is described as follows: Antiproliferative activity against human HL60 cells after 3 days by MTT assay. It is filed as functional, cell-based. The settings on record: HL-60, 72 h. An outline of the steps: as §2
The test system of a further series is U2OS. The series is described as follows: Antiproliferative activity against human U2OS cells after 3 days by MTT assay. It counts as functional, cell-based. The settings on record: 72 h. Summed up:
as §2

A further series has as its system MDA-MB-231. Description: Antiproliferative activity against human MDA-MB-231 cells after 3 days by MTT assay. The settings on record: MDA-MB-231, 72 h. It counts as functional, cell-based. An outline of the steps:
as §2

Series [11] is filed under the species Danio rerio. Description: Antiangiogenic activity in zebrafish embryo at 20 uM up to 24 hrs by GFP assay. It counts as functional. An outline of the steps:
as §1

Series [12] relates to BAEC. The series is described as follows: Induction of apoptosis in BAEC assessed as chromatin condensation at 0.5 to 1 uM after 14 hrs by Hoechst staining. It counts as functional. Particulars: Bos taurus. An outline of the steps:
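Subconfluent BAE cells on chamber slides were treated for 14 h with the indicated concentrations in complete medium. Cells were then PBS-washed, formalin-fixed and stained with Hoechst for 2 min. Nuclear morphology (chromatin condensation) was examined by fluorescence microscopy.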

Activity calls are given as the source filed them. The calls are words filed in the database; no cut-off is given here.

Vascular endothelial growth factor receptor 2, sequence (P35968 whole entry): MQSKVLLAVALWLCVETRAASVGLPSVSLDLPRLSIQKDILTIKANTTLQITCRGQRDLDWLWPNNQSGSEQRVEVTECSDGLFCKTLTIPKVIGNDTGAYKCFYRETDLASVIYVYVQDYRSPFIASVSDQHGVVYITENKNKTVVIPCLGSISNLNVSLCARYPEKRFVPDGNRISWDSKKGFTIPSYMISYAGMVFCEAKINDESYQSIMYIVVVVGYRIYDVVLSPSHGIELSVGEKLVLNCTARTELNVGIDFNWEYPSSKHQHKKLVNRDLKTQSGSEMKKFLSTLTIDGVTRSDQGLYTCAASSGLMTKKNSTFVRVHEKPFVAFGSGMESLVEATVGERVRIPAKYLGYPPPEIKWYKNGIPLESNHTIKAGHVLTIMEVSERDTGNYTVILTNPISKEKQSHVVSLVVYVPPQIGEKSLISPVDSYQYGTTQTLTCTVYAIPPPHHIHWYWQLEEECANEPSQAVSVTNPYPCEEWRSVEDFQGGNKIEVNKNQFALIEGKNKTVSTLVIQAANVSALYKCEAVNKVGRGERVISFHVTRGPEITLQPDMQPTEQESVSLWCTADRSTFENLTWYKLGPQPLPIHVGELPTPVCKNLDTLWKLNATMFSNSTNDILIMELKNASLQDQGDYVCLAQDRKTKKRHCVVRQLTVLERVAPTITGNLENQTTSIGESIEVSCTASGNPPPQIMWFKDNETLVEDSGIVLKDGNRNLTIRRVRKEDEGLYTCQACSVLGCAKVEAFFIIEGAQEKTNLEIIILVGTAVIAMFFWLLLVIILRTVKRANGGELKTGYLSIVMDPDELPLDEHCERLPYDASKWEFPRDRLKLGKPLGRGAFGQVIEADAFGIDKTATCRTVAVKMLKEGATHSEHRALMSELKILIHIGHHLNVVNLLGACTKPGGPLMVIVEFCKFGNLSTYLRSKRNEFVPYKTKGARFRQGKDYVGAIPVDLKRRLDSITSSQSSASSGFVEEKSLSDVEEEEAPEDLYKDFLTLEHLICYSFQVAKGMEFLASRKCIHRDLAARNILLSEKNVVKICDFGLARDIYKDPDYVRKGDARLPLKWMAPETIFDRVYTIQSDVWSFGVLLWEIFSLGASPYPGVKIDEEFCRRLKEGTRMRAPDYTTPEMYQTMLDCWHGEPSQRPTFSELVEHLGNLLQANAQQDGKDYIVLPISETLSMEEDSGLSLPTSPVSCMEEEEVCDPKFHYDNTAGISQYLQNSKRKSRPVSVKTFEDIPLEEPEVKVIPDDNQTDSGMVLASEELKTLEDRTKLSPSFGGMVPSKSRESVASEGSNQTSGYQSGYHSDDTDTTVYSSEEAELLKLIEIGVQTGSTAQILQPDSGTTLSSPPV

Take `CCS(=O)(=O)c1ccc(OC)c(Nc2ncc(-c3cc(Br)cc(-c4ccccn4)c3)o2)c1`: in [1], the IC50 (as a rule, the concentration that gives 50% inhibition) was 202 nM.

On to `CCS(=O)(=O)c1ccc(OC)c(Nc2ncc(-c3cc(-c4cccnc4)cc(-c4cccnc4)c3)o2)c1`, for which the half-maximal inhibitory concentration (IC50) in series [1] was found to be 170 nM.

As to `CCS(=O)(=O)c1ccc(OC)c(Nc2ncc(-c3cc(-c4cccnc4)cc(-c4ccccn4)c3)o2)c1`, in [1], the IC50 stood at 51.2 nM.

As for `CCS(=O)(=O)c1ccc(OC)c(Nc2ncc(-c3cc(-c4ccccn4)cc(-c4ccccn4)c3)o2)c1`, the inhibition entry in the series on BAEC [2] and in the series filed under Danio rerio [6] was “Active” each time. Further, the “inhibition (INH)” value in the series listed under Danio rerio [3] was 7%; in the series listed under Danio rerio [7] it was 53%; in the series filed under Danio rerio [11], 87%. Moreover, the IC50 in [1] came out at 15.1 nM; in series [5], 370 nM; in series [8], 2430 nM; with HT-29, 15200 nM; in the series on HL-60, 17800 nM; with U2OS, 2030 nM. For the same compound, 3990 nM corresponded to half-maximal inhibition with MDA-MB-231 (IC50). Further, the inhibition entry in the series filed under Danio rerio [4] and with BAEC [9] was “Dose-dependent effect” in each case. Moreover, the Activity entry in the series listed under Danio rerio [10] was “Non-toxic”. In addition, in the series with BAEC [12], the outcome was Active.
